In ChEMBL document CHEMBL1123103, “Pyrimidinones. 1. 2-Amino-5-halo-6-aryl-4(3H)-pyrimidinones. Interferon-inducing antiviral agents” (1985) one finds IFN, ED50 and Protection index data, which are given here for 24 compounds.

In general, ED50 refers to the dose that gives a 50% effect, or the effect in half of the subjects.

The subject of assay [1] is Mus musculus. As to the kind of experiment: Evaluation for serum interferon response from a single 800 mg/kg intraperitoneal administration in vesicular stomatitis virus on […] cells; Range 10-50 units/mL. The assay is classed as functional. An outline of the steps: (§1)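 Mice got a single ip 800 mg/kg dose. Blood was drawn 3, 6, 8 and 12 h later from five mice per group and pooled. Interferon titer was measured by plaque reduction with vesicular stomatitis virus on L929 cells. Titer is the reciprocal serum dilution cutting plaques by 50% versus untreated cultures. Peak response within 24 h was banded: ≥2000, ~500-1000, ~50-500, ~10-50 U/mL.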

Assay [2] deals with Semliki Forest virus. As to the kind of experiment: Effective dose administered subcutaneously againist Forest virus infected mice. The assay is classed as functional. The note with it: sc. The gist of the method: (§2)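 ICR or CD-1 mice of both sexes got one drug dose by the route in the line (ip, po or sc). The drug was a suspension in 0.9% NaCl or in a CMC/polysorbate 80/benzyl alcohol/NaCl vehicle. […] Deaths were recorded daily for 6 days, 24 mice/group. ED50 is the minimal dose protecting 50% of mice, by probit analysis.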

The test system of the next assay is Human alphaherpesvirus 1. As to the kind of experiment: Intraperitoneal administration against herpes simplex virus type-1 (HSV-1) infected mice. The assay is classed as functional. The gist of the method: (§3)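 ICR or CD-1 mice got drug ip in saline as the total daily dose (mg/kg/day). It was split into doses at -40, -28, -20, -3 and +3 h relative to ip inoculation with 5.6×10^4 pfu HSV-1. Mice were followed for 22 days, 15/group. Protection index = (control mortality − treated mortality)/control mortality; >0.25 counted active. Only the lowest protective dose is recorded.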

Assay [3] concerns Semliki Forest virus. As to the kind of experiment: Antiviral activity against Forest virus (SFV). In kind it is functional. The gist of the method: as §2
In assay [4] the test system is Semliki Forest virus. As to the kind of experiment: Effective dose administered perorally againist Forest virus infected mice. The assay is classed as functional. The note with it: po. The gist of the method: as §2
For assay [5], the system named is Semliki Forest virus. As to the kind of experiment: Effective dose administered perorally against Forest virus infected mice. The assay is classed as functional, organism-based. The gist of the method:
(§4)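 Drug was suspended in 0.9% NaCl or in a carboxymethylcellulose/polysorbate 80/benzyl alcohol/NaCl vehicle. Deaths were recorded daily for 6 days, with 24 mice per group. The ED50 is the minimal dose protecting 50% of mice, calculated by probit analysis.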

Assay [6] concerns Semliki Forest virus. As to the kind of experiment: Effective dose administered subcutaneously against Forest virus infected mice. In kind it is functional, organism-based. The gist of the method: as §4
Assay [7] has as its system Semliki Forest virus. As to the kind of experiment: Effective dose administered intraperitoneally againist Forest virus infected mice. In kind it is functional, organism-based. An outline of the steps:
as §4

Assay [8] has as its system Mus musculus. As to the kind of experiment: Protection index after intraperitoneal administration (50 mg/kg/day) against herpes simplex virus type-1 (HSV-1) infected mice [protection index=(control mortality-treated mortality)/control mortality]. The assay is classed as functional. The gist of the method: as §3
Assay [9] has as its system Vesicular stomatitis virus. As to the kind of experiment: Evaluation for serum interferon response from a single 800 mg/kg intraperitoneal administration in vesicular stomatitis virus on […] cells. In kind it is functional. The gist of the method:
as §1

Activity calls are given as the source filed them. The calls are words filed in the database; no cut-off is given here.

`Nc1nc(O)c(I)c(-c2cccc3ccccc23)n1` yielded an IFN in the assay on Mus musculus [1] of 10 units/mL. In addition, the ED50 with Semliki Forest virus [2] was more than 400 mg/kg; in the assay with Semliki Forest virus [3] it was 70 mg/kg; in the assay with Semliki Forest virus [4] it was more than 400 mg/kg. Besides, the Protection index in the assay with Human alphaherpesvirus 1 was determined as 0.18.

Consider `Nc1nc(O)c(Cl)c(-c2ccc3ccccc3n2)n1`, for which the ED50 entry in the assay on Semliki Forest virus [5], with Semliki Forest virus [6] and in the assay on Semliki Forest virus [7] was “inactive” in each case. In addition, in the assay on Human alphaherpesvirus 1, the Protection index is recorded as 0.07.

On to `Nc1nc(O)c(Br)c(-c2ccc(O)cc2)n1`, for which the ED50 entry with Semliki Forest virus [5] and with Semliki Forest virus [6] was “inactive” in each case. Moreover, the 50% effective dose (ED50) with Semliki Forest virus [3] is more than 400 mg/kg.

As for `Nc1nc(O)c(Br)c(-c2cccc3ccccc23)n1`, the IFN in the assay on Mus musculus [1] was found to be 10 units/mL. The median effective dose (ED50) in the assay on Semliki Forest virus [2] is more than 400 mg/kg; in the assay on Semliki Forest virus [3] it was 40 mg/kg; with Semliki Forest virus [4], more than 400 mg/kg. Also, the Protection index in the assay with Human alphaherpesvirus 1 came out at 0.

For the compound `COc1ccc(-c2nc(N)nc(O)c2Br)cc1`, the ED50 result in the assay on Semliki Forest virus [5] and in the assay with Semliki Forest virus [6] was “inactive” in each case. The same compound showed an ED50 in the assay on Semliki Forest virus [3] of more than 400 mg/kg.

As to `Nc1nc(O)c(Br)c(-c2ccccc2O)n1`, in the assay on Semliki Forest virus [7], the ED50 result was “inactive”.

On to `COc1cccc(-c2nc(N)nc(O)c2Br)c1`, for which the Protection index with Mus musculus [8] stood at 0.62. Besides, the IFN in assay [9] is recorded as 50 units/mL. For the same compound, the 50% effective dose (ED50) is 55 mg/kg with Semliki Forest virus [2], 10 mg/kg in the assay with Semliki Forest virus [3] and more than 400 mg/kg with Semliki Forest virus [4].

Take `Nc1nc(O)c(Br)c(-c2ccco2)n1`: in assay [9], the IFN was found to be 50 units/mL. Besides, the values for the ED50 in the assay on Semliki Forest virus [2], in the assay on Semliki Forest virus [3] and with Semliki Forest virus [4] were more than 400 mg/kg, 295 mg/kg and more than 400 mg/kg, respectively. The Protection index in the assay on Human alphaherpesvirus 1 is 0.14.

In the case of `COc1cccc(-c2nc(N)nc(O)c2Cl)c1`, the Protection index in the assay on Mus musculus [8] is reported as 0.92. This compound displayed an IFN in assay [9] of 50 units/mL. Also, the figures for the 50% effective dose (ED50) with Semliki Forest virus [2], in the assay on Semliki Forest virus [3] and in the assay with Semliki Forest virus [4] were 205 mg/kg, 15 mg/kg and more than 400 mg/kg, respectively.

As for `Nc1nc(O)c(Cl)c(-c2ccc(OCc3ccccc3)cc2)n1`, the ED50 result in the assay on Semliki Forest virus [7] is “inactive”.

Compound `Nc1nc(O)c(I)c(-c2ccc(Cl)cc2)n1` registered an IFN in the assay with Mus musculus [1] of 10 units/mL. Also, the 50% effective dose (ED50) was more than 400 mg/kg in the assay with Semliki Forest virus [2], 110 mg/kg with Semliki Forest virus [3] and more than 400 mg/kg in the assay with Semliki Forest virus [4]. Further, the Protection index in the assay with Human alphaherpesvirus 1 is recorded as 0.27.

For the compound `Nc1nc(O)c(I)c(-c2cccc([N+](=O)[O-])c2)n1`, the IFN result in assay [9] was “>=2000 ml”. Further, the results for the ED50 in the assay with Semliki Forest virus [2], in the assay with Semliki Forest virus [3] and in the assay with Semliki Forest virus [4] were 155 mg/kg, 90 mg/kg and more than 400 mg/kg, respectively. For the same compound, the Protection index with Human alphaherpesvirus 1 amounted to 0.6.

In turn, `Nc1nc(O)c(I)c(-c2ccco2)n1` yielded an IFN in the assay on Mus musculus [1] of 10 units/mL. Besides, the median effective dose (ED50) was more than 400 mg/kg in the assay with Semliki Forest virus [2], 135 mg/kg in the assay on Semliki Forest virus [3] and more than 400 mg/kg in the assay with Semliki Forest virus [4]. Besides, the Protection index in the assay with Human alphaherpesvirus 1 amounted to 0.28.

The compound `Nc1nc(O)c(Cl)c(-c2cccc([N+](=O)[O-])c2)n1` yielded an IFN in [9] of 50 units/mL. In addition, the median effective dose (ED50) in the assay with Semliki Forest virus [2] is 380 mg/kg; in the assay on Semliki Forest virus [3] it was 140 mg/kg; with Semliki Forest virus [4], more than 400 mg/kg. Also, the Protection index in the assay on Human alphaherpesvirus 1 was 0.92.

The compound `Nc1nc(O)c(Br)c(-c2ccc(Cl)cc2)n1` had an IFN in the assay on Mus musculus [1] of 10 units/mL. In addition, the ED50 with Semliki Forest virus [2] is more than 400 mg/kg; with Semliki Forest virus [3], 100 mg/kg; in the assay with Semliki Forest virus [4], more than 400 mg/kg.

Turning to `Nc1nc(O)c(Br)c(-c2cccc(Cl)c2)n1`, in [9], the IFN entry is “>=2000 ml”. Besides, the ED50 with Semliki Forest virus [2] is 300 mg/kg; in the assay with Semliki Forest virus [3], 30 mg/kg; in the assay on Semliki Forest virus [4], more than 400 mg/kg. The compound further returned a Protection index in the assay on Human alphaherpesvirus 1 of 0.78.

Take `COc1cccc(-c2nc(N)nc(O)c2Br)c1OC`: the ED50 result in the assay with Semliki Forest virus [7] was “inactive”.

For `Cc1ccc(-c2nc(N)nc(O)c2I)cc1`, the IFN in the assay on Mus musculus [1] stood at 10 units/mL. Also, the ED50 was more than 400 mg/kg in the assay with Semliki Forest virus [2], 115 mg/kg in the assay on Semliki Forest virus [3] and more than 400 mg/kg in the assay with Semliki Forest virus [4].

Regarding `Nc1nc(O)c(Cl)c(-c2cc(Cl)ccc2Cl)n1`, in [9], the IFN result is “>=2000 ml”. Besides, the ED50 in the assay on Semliki Forest virus [2] turned out to be 115 mg/kg; with Semliki Forest virus [3], 120 mg/kg; in the assay with Semliki Forest virus [4], 200 mg/kg. In addition, the Protection index in the assay on Human alphaherpesvirus 1 is on record as 0.47.

As to `Nc1nc(O)c(Br)c(-c2ccc3ccccc3n2)n1`, the ED50 entry with Semliki Forest virus [5], in the assay with Semliki Forest virus [6] and in the assay with Semliki Forest virus [7] was “inactive” in each case. The compound further yielded a Protection index in the assay on Human alphaherpesvirus 1 of 0.14.

Turning to `Nc1nc(O)c(Br)c(-c2ccncc2)n1`, the ED50 entry in the assay on Semliki Forest virus [5] and in the assay with Semliki Forest virus [6] was “inactive” throughout. In addition, the Protection index with Human alphaherpesvirus 1 was 0. Moreover, the ED50 in the assay on Semliki Forest virus [3] is more than 400 mg/kg.

On to `Nc1nc(O)c(Br)c(-c2c(F)ccc(F)c2F)n1`, for which the ED50 entry in the assay on Semliki Forest virus [7] was “inactive”. Further, the Protection index in the assay on Human alphaherpesvirus 1 is listed as 0.

For the compound `CC(C)(C)c1ccc(-c2nc(N)nc(O)c2Cl)cc1`, the ED50 entry with Semliki Forest virus [5], with Semliki Forest virus [6] and with Semliki Forest virus [7] was “inactive” throughout.

For `Nc1nc(O)c(Br)c(-c2ccc(-c3ccccc3)cc2)n1`, the ED50 entry in the assay on Semliki Forest virus [5], in the assay with Semliki Forest virus [6] and in the assay with Semliki Forest virus [7] was “inactive” each time.
